According to ChEMBL document CHEMBL3091351, “The 3,7-diazabicyclo[3.3.1]nonane scaffold for subtype selective nicotinic acetylcholine receptor (nAChR) ligands. Part 1: the influence of different hydrogen bond acceptor systems on alkyl and (hetero)aryl substituents” (Bioorg Med Chem, 2013):
The source made the active and inactive calls. The rule behind the calls is not given here.

Key:
[1] = target: T1, Neuronal acetylcholine receptor; alpha4/beta2 (Rattus norvegicus, UniProt P09483+P12390); experiment: Displacement of [3H]epibatidine from alpha4beta2 nAChR in Sprague-Dawley rat forebrain P2 fraction after 90 mins by liquid scintillation counting analysis
T1 sequence (P09483 whole entry): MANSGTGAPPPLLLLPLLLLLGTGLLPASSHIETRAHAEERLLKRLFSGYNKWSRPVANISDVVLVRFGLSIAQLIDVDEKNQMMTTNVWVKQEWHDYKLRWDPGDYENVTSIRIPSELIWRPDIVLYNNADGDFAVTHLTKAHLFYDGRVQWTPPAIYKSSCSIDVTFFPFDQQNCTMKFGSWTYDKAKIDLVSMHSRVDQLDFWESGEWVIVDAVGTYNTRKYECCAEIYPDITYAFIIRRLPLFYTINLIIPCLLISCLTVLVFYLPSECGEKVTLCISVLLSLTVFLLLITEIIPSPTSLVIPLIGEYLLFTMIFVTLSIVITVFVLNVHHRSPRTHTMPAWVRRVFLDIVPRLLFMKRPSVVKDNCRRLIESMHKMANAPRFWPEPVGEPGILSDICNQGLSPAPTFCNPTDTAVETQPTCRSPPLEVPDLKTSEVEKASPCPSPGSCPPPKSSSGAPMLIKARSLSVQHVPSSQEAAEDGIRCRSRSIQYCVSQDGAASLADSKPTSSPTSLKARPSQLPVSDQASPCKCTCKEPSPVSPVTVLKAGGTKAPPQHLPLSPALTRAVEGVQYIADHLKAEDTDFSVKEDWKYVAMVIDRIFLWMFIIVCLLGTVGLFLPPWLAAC
T1 sequence (P12390 whole entry): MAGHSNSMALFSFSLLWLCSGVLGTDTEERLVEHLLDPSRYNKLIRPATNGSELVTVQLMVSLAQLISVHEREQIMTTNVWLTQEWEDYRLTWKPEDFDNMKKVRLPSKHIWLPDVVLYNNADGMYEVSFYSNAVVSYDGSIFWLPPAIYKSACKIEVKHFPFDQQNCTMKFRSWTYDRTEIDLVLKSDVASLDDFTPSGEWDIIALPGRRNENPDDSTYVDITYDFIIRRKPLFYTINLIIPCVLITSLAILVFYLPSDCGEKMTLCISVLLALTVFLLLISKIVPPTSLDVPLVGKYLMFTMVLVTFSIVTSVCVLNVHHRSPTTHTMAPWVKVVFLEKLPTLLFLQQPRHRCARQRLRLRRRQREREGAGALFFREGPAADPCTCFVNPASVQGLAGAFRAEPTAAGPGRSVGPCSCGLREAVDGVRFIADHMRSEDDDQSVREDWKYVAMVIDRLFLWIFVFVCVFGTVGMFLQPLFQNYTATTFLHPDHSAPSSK
In short: (§1)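 Rat forebrain P2 membranes (60 µg protein) in HSS buffer with 0.5 nM (±)-[3H]epibatidine and 6–9 test concentrations. Incubated 90 min at 22 °C; non-specific binding defined with 300 µM (−)-nicotine. Filtered through PEI-presoaked glass fibre filters and counted by liquid scintillation. Run in duplicate to quadruplicate, with 2–10 independent experiments.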

[2] = target: T1, Neuronal acetylcholine receptor; alpha4/beta2; experiment: Displacement of [3H]nicotine from alpha4beta2 nAChR in Sprague-Dawley rat brain membrane fraction after 2 to 3 hrs by liquid scintillation counting analysis; format: cell membranes
[3] = target: T2, Neuronal acetylcholine receptor subunit alpha-7 (Rattus norvegicus, UniProt Q05941); experiment: Displacement of [3H]methyllycaconitine from alpha7 nAChR in Sprague-Dawley rat brain membrane fraction after 2 hrs by liquid scintillation counting analysis; format: cell membranes
T2 sequence (Q05941 whole entry): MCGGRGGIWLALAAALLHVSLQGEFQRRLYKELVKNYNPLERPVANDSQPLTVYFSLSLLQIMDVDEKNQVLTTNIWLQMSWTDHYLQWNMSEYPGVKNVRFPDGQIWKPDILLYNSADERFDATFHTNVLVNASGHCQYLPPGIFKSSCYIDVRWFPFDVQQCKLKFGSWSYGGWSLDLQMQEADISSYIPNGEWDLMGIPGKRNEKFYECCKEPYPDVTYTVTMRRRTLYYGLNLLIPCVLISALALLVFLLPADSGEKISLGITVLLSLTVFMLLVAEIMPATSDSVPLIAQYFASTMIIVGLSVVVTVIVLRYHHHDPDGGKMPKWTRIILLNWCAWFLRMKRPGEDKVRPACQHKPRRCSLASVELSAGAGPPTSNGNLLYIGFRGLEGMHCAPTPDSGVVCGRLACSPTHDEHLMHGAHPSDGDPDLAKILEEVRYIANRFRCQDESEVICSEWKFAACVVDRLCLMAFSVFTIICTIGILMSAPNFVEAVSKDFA
In short: (§2)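 Competition binding on rat forebrain P2 membranes (60–70 µg protein) with [3H]MLA across 6–9 test concentrations. Incubation 120 min at 22 °C; 1 µM MLA defined non-specific binding. Samples filtered on PEI-presoaked glass fibre, scintillation-counted; duplicate to quadruplicate, 2–10 independent experiments.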

[4] = target: T3, Neuronal acetylcholine receptor; alpha4/beta2 (Homo sapiens, UniProt P17787+P43681); experiment: Displacement of [3H]nicotine from alpha4beta2 nAChR expressed in human SH-EP1 clonal cell membranes after 2 to 3 hrs by liquid scintillation counting analysis
T3 sequence (P17787 whole entry): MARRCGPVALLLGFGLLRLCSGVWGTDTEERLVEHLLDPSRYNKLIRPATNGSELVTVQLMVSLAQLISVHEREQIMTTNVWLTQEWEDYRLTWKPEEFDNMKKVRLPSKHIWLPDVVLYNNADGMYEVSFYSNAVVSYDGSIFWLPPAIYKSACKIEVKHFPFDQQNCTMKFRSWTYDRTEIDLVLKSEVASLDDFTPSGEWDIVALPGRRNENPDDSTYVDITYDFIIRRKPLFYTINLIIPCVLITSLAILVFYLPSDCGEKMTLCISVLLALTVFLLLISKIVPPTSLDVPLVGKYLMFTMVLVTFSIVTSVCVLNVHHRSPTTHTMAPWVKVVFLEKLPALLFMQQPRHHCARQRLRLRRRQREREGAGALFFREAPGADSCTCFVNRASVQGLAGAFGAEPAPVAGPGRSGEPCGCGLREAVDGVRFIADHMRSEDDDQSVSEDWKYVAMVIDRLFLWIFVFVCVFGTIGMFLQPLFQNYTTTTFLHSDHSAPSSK
T3 sequence (P43681 whole entry): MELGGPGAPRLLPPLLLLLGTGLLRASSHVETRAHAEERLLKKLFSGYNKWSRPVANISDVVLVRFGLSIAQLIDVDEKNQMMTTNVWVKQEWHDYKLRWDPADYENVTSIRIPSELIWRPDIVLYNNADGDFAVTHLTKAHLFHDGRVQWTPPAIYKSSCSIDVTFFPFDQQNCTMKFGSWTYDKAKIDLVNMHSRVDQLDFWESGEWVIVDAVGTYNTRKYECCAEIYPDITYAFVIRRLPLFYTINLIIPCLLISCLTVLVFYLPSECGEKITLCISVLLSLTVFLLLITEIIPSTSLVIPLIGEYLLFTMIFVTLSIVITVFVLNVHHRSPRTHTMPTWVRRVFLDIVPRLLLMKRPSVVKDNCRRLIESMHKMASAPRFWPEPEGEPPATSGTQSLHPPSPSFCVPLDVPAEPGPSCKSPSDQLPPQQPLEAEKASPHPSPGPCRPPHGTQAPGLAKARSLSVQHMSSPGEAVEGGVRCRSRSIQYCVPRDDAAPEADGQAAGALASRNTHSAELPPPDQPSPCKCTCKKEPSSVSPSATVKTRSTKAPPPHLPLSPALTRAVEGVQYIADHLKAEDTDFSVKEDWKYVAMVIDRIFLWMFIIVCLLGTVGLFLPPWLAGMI

[5] = target: T2, Neuronal acetylcholine receptor subunit alpha-7; experiment: Displacement of [3H]methyllycaconitine from alpha7 nAChR in Sprague-Dawley rat forebrain P2 fraction after 90 mins by liquid scintillation counting analysis
[6] = Displacement of [3H]epibatidine from alpha3beta4 nAChR in calf adrenal membranes fraction after 90 mins by liquid scintillation counting analysis; format: cell membranes, Bos taurus
In short: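 Calf adrenal membranes (60–70 µg) in HSS buffer with 0.5 nM (±)-[3H]epibatidine, 6–9 test concentrations, 90 min at 22 °C. Non-specific binding with 300 µM (−)-nicotine. PEI-presoaked glass fibre filtration, liquid scintillation read-out; duplicate to quadruplicate, 2–10 independent experiments.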

[7] = Displacement of [3H]epibatidine from (alpha1)2beta1gammadelta nAChR in Torpedo californica electroplax after 90 mins by liquid scintillation counting analysis; parameters: species or system Tetronarce californica
In short: (§3)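 Torpedo californica electroplax membranes (60–70 µg) incubated with (±)-[3H]epibatidine and 6–9 test concentrations in HSS buffer, 90 min at 22 °C. 300 µM (−)-nicotine defined non-specific binding. PEI-presoaked glass fibre filtration, scintillation counting; duplicate to quadruplicate, 2–10 independent experiments.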

[8] = target: Neuronal acetylcholine receptor subunit alpha-7 (Homo sapiens) (UniProt P36544); experiment: Agonist activity at human alpha7 nAChR expressed in Xenopus laevis oocytes at 10 uM incubated for 12 secs followed by compound washout for 181 secs by Two-electrode voltage clamp assay; format: cell-based
Sequence of Neuronal acetylcholine receptor subunit alpha-7 (Homo sapiens) (P36544 whole entry, the tested form may be a part): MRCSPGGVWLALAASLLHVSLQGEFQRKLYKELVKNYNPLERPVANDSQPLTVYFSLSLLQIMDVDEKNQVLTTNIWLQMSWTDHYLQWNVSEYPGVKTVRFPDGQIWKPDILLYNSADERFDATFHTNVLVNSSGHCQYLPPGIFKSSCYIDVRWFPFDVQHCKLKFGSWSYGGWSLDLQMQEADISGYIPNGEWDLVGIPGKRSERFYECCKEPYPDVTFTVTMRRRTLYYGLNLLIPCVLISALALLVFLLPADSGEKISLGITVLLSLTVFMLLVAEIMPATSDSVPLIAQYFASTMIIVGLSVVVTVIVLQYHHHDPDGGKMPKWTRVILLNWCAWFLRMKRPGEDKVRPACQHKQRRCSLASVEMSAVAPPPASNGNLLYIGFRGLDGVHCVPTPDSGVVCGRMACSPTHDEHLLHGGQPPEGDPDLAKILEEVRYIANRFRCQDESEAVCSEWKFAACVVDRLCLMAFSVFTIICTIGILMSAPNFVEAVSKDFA
In short: (§4)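 Stage V oocytes, defolliculated with collagenase, injected with 5–20 ng subunit cRNA and recorded 1–7 days later. Two-electrode clamp at −60 mV in Ringer's with 1 µM atropine, pH 7.2. Perfusion 2 ml/min for α7, 4 ml/min for the others. Test applications were bracketed by ACh controls (30 µM α1β1εδ, 60 µM α7, 100 µM α3β4, 30 µM α4β2).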

[9] = target: T4, Nicotinic acetylcholine receptor alpha1/beta1/epsilon/delta (Mus musculus) (UniProt P04756+P09690+P02716+P20782); experiment: Agonist activity at mouse alpha1beta1epsilondelta nAChR expressed in Xenopus laevis oocytes at 10 uM incubated for 8 secs followed by compound washout for 241 secs by Two-electrode voltage clamp assay; format: cell-based; in short: as §4
[10] = target: T5, Neuronal acetylcholine receptor; alpha3/beta4 (Homo sapiens) (UniProt P30926+P32297); experiment: Agonist activity at human alpha3beta4 nAChR expressed in Xenopus laevis oocytes at 10 uM incubated for 8 secs followed by compound washout for 241 secs by Two-electrode voltage clamp assay; format: cell-based; in short: as §4
[11] = target: T4, Nicotinic acetylcholine receptor alpha1/beta1/epsilon/delta (Mus musculus); experiment: Antagonist activity at mouse alpha1beta1epsilondelta nAChR expressed in Xenopus laevis oocytes assessed as inhibition of acetylcholine-induced effect at 10 uM incubated for 8 secs followed by compound washout for 241 secs by Two-electrode voltage clamp assay; format: cell-based
In short: (§5)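 Oocytes clamped at −60 mV, perfused with Ringer's plus 1 µM atropine, pH 7.2. After two control ACh applications, the compound was co-applied with control ACh (60 µM for α7, 30 µM for α1β1εδ), followed by one further ACh control to gauge rundown. α7 used 2 ml/min perfusion; muscle subtype used 4 ml/min.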

[12] = target: Neuronal acetylcholine receptor subunit alpha-7 (Homo sapiens) (UniProt P36544); experiment: Antagonist activity at human alpha7 nAChR expressed in Xenopus laevis oocytes assessed as inhibition of acetylcholine-induced effect at 10 uM incubated for 12 secs followed by compound washout for 181 secs by Two-electrode voltage clamp assay; format: cell-based; in short: as §5
[13] = target: T4, Nicotinic acetylcholine receptor alpha1/beta1/epsilon/delta (Mus musculus); experiment: Agonist activity at mouse alpha1beta1epsilondelta nAChR expressed in Xenopus laevis oocytes at 1 uM incubated for 8 secs followed by compound washout for 241 secs by Two-electrode voltage clamp assay; format: cell-based; in short: as §4
[14] = target: T5, Neuronal acetylcholine receptor; alpha3/beta4 (Homo sapiens); experiment: Agonist activity at human alpha3beta4 nAChR expressed in Xenopus laevis oocytes at 1 uM incubated for 8 secs followed by compound washout for 241 secs by Two-electrode voltage clamp assay; format: cell-based; in short: as §4
[15] = target: T3, Neuronal acetylcholine receptor; alpha4/beta2; experiment: Agonist activity at human alpha4beta2 nAChR expressed in Xenopus laevis oocytes at 1 uM incubated for 8 secs followed by compound washout for 241 secs by Two-electrode voltage clamp assay; format: cell-based; in short: as §4
[16] = target: Neuronal acetylcholine receptor subunit alpha-7 (Homo sapiens) (UniProt P36544); experiment: Agonist activity at human alpha7 nAChR expressed in Xenopus laevis oocytes at 1 uM incubated for 12 secs followed by compound washout for 181 secs by Two-electrode voltage clamp assay; format: cell-based; in short: as §4
[17] = Binding affinity to (alpha1)2beta1gammadelta nAChR (unknown origin); parameters: species or system Homo sapiens
[18] = target: T3, Neuronal acetylcholine receptor; alpha4/beta2; experiment: Agonist activity at human alpha4beta2 nAChR expressed in Xenopus laevis oocytes at 10 uM incubated for 8 secs followed by compound washout for 241 secs by Two-electrode voltage clamp assay; format: cell-based; in short: as §4
[19] = Binding affinity to pig adrenal alpha3beta4 nAChR by radioligand displacement assay; parameters: species or system Sus scrofa
[20] = Binding affinity to (alpha1)2beta1gammadelta nAChR in Torpedo californica electroplax by radioligand displacement assay; parameters: species or system Tetronarce californica; in short: as §3
[21] = target: T2, Neuronal acetylcholine receptor subunit alpha-7; experiment: Displacement of [3H]methyllycaconitine from rat forebrain alpha7 nAChR; in short: as §2
[22] = target: Neuronal acetylcholine receptor subunit alpha-7 (Homo sapiens) (UniProt P36544); experiment: Partial agonist activity at human alpha7 nAChR expressed in Xenopus laevis oocytes at 10 uM incubated for 12 secs followed by compound washout for 181 secs by Two-electrode voltage clamp assay; format: cell-based
In short: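 α7-expressing oocytes injected with 50 nl of 5–20 ng cRNA and recorded 1–7 days later. Clamped at −60 mV and perfused at 2 ml/min with Ringer's solution (pH 7.2, 1 µM atropine). Two 60 µM ACh control applications, then a compound application, then a follow-up ACh control. Applications lasted 12 s with a 181 s washout.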

[23] = target: T3, Neuronal acetylcholine receptor; alpha4/beta2; experiment: Partial agonist activity at human alpha4beta2 nAChR expressed in Xenopus laevis oocytes at 10 uM incubated for 8 secs followed by compound washout for 241 secs by Two-electrode voltage clamp assay; format: cell-based
In short: (§6)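 Oocytes injected with 50 nl of 5–20 ng subunit cRNA and recorded 1–7 days later. Two-electrode voltage clamp at −60 mV, with perfusion at 4 ml/min in Ringer's solution (pH 7.2, 1 µM atropine). Two initial ACh control applications, then a compound application, then a follow-up ACh control. Applications lasted 8 s with a 241 s washout. Control ACh was 100 µM for α3β4 and 30 µM for α4β2.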

[24] = target: T3, Neuronal acetylcholine receptor; alpha4/beta2; experiment: Antagonist activity at human alpha4beta2 nAChR expressed in Xenopus laevis oocytes assessed as inhibition of acetylcholine-induced effect at 10 uM incubated for 8 secs followed by compound washout for 241 secs by Two-electrode voltage clamp assay; format: cell-based
In short: (§7)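 Oocytes injected with 50 nl of 5–20 ng subunit cRNA and recorded 1–7 days later. Two-electrode voltage clamp at −60 mV, with perfusion at 4 ml/min in Ringer's solution (pH 7.2, 1 µM atropine). Each recording ran two ACh controls, then compound co-applied with ACh, then a follow-up ACh control. Applications lasted 8 s with a 241 s washout. Control ACh was 100 µM for α3β4 and 30 µM for α4β2.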

[25] = target: T5, Neuronal acetylcholine receptor; alpha3/beta4 (Homo sapiens); experiment: Partial agonist activity at human alpha3beta4 nAChR expressed in Xenopus laevis oocytes at 10 uM incubated for 8 secs followed by compound washout for 241 secs by Two-electrode voltage clamp assay; format: cell-based; in short: as §6
[26] = target: T5, Neuronal acetylcholine receptor; alpha3/beta4 (Homo sapiens); experiment: Antagonist activity at human alpha3beta4 nAChR expressed in Xenopus laevis oocytes assessed as inhibition of acetylcholine-induced effect at 10 uM incubated for 8 secs followed by compound washout for 241 secs by Two-electrode voltage clamp assay; format: cell-based; in short: as §7
[27] = target: T1, Neuronal acetylcholine receptor; alpha4/beta2; experiment: Displacement of [3H]-epibatidine from rat forebrain alpha4beta2 nAChR; in short: as §1

| SMILES | Ki [1] | Ki [2] | Ki [3] | Ki [4] | Ki [5] | Ki [6] | Ki [7] | Activity [8] | Activity [10] | other results |
| --- | --- | --- | --- | --- | --- | --- | --- | --- | --- | --- |
| CC(C)C(=O)N1C[C@@H]2CNC[C@@H](C2)C1 | 50.3 nM | 102 nM | 645 nM | 44.4 nM | > 5000 nM | 828 nM | – | – | – | – |
| O=C(c1ccco1)N1C[C@@H]2CNC[C@@H](C2)C1 | 21.4 nM | 31 nM | 15000 nM | 9.9 nM | – | 2240 nM | > 10000 nM | – | – | – |
| O=C(C1CCCC1)N1C[C@@H]2CNC[C@@H](C2)C1 | 10.8 nM | 26.6 nM | 211 nM | 20.2 nM | – | – | – | Active | inactive | Activity [9]: inactive |
| O=C(CC1CCCC1)N1C[C@@H]2CNC[C@@H](C2)C1 | 43.5 nM | – | – | – | – | – | – | – | inactive | Activity [11]: Active; Activity [12]: Active |
| C1NCC2CNCC1C2 | 600 nM | – | – | – | > 1000 nM | > 1000 nM | > 1000 nM | Active | Active | Activity [13]: Active; Activity [14]: Active; Activity [15]: Active; Activity [16]: Active |
| O=C1CCCC2[C@H]3CNC[C@H](C3)CN12 (stereo partly drawn) | – | – | – | – | – | – | – | – | – | Ki [17]: 19000 nM |
| CCCC(=O)N1C[C@@H]2CNC[C@@H](C2)C1 | 3.6 nM | 8.1 nM | 230 nM | 2.9 nM | > 1000 nM | 266 nM | > 5000 nM | Active | Active | Activity [18]: Active; Activity [9]: inactive |
| CN1C[C@@H]2C[C@H](C1)C1CCCC(=O)N1C2 (stereo partly drawn) | – | – | – | – | – | – | – | – | – | Ki [17]: > 50000 nM |
| O=c1cccc2n1C[C@@H]1CNC[C@H]2C1 [CYTISINICLINE] | – | – | – | – | – | – | – | – | – | Ki [19]: 19 nM; Ki [20]: 1300 nM; Ki [21]: 250 nM |
| CC(=O)N1C[C@@H]2CNC[C@@H](C2)C1 | 5.6 nM | 18.7 nM | 3280 nM | 20.2 nM | 636 nM | 664 nM | – | Active | Active | Activity [9]: inactive |
| O=C(c1ccc(-c2ccccc2)cc1)N1C[C@@H]2CNC[C@@H](C2)C1 | 39.9 nM | – | – | – | – | 1090 nM | – | – | – | Activity [22]: Active; Activity [23]: Active; Activity [24]: Active; Activity [25]: Active; Activity [12]: Active; Activity [26]: Active |
| CCC(=O)N1C[C@@H]2CNC[C@@H](C2)C1 | 4.5 nM | 12.2 nM | 795 nM | 10.4 nM | > 2000 nM | 329 nM | > 1000 nM | Active | Active | – |
| O=c1c(-c2cccnc2)ccc2n1C[C@@H]1CNC[C@H]2C1 | – | – | – | – | – | – | – | – | – | Ki [27]: 0.91 nM; Ki [20]: > 5000 nM; Ki [21]: 1100 nM |
